Reference: publication PMC11397428 (Science Advances, 2024)
In brackets after ≈: the same amount, converted by molar mass. Where a SMILES comes first, the peptide text is derived from it. The star is where a group is joined. Phenylacetyl(4-Ph) = O=C(Cc1ccc(-c2ccccc2)cc1)*

Experiments:
[1] = Pulmonary biodistribution of FITC-labeled peptide, CLSM; type: in vivo, mouse; details: 128 μM, 50 μl intratracheal, 1 h
Procedure, shortened: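 Acute lung injury induced in BALB/c mice by intratracheal LPS (10 mg kg^−1). FITC-labelled peptide (128 μM, 50 μl) then given intratracheally, n = 3. Lungs taken 1 hour after dosing. Sections stained for CD68 (macrophages) with DAPI counterstain and imaged by confocal microscopy.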

[2] = test system: bone marrow–derived macrophages (BMDMs); test: M2 macrophage polarization of BMDMs, CD206/CD86 flow cytometry; type: cell-based, mouse; details: M1 positive control LPS 10 ng ml^−1 and IFN-γ 20 ng ml^−1
red blood cells (RBCs) = test: Hemolysis assay; type: cell-based, New Zealand rabbit; details: 3 hours, 37°C, PBS; for hemolytic activity: 256 μM, n = 9
Procedure, shortened: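 Freshly drawn rabbit blood diluted tenfold in PBS. RBCs pelleted and washed eight times with PBS. Peptide stocks made in PBS at 512 μM and diluted twofold six times. RBCs incubated with peptide for 3 hours at 37°C; 1% Triton X-100 as positive control, PBS as negative control. Samples spun at 10,000 rpm for 10 min; hemolysis calculated from supernatant absorbance at 570 nm.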

[3] = test system: human bronchial epithelial cells (BEAS-2B); test: Cytocompatibility, MTT assay; type: cell-based; details: 24-hour coincubation
Procedure, shortened: (§1)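 Cell lines grown with 10% FBS and 1% penicillin-streptomycin. Seeded at 1 × 10^4 cells per well and allowed 24 hours to attach. Medium then replaced with fresh medium containing test peptide at a range of concentrations. Viability read by MTT after 24 hours of co-incubation.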

MRE-induced ALI = test: Comparison with ceftazidime in MRE-infected mice; type: in vivo, mouse; details: ceftazidime/avibactam 32/8 mg kg^−1 subcutaneous every 12 hours; n = 12
[4] = test system: human embryonic kidney (HEK) 293T; test: Cytocompatibility, MTT assay; type: cell-based; details: 24 h, n = 9
Procedure, shortened: as §1

[5] = test system: HS-5 (human marrow stromal cells); test: Cytocompatibility, MTT assay; type: cell-based; details: 24 h, n = 9
Procedure, shortened: as §1

RAW264.7 = test: Cytocompatibility, MTT assay; type: cell-based, murine; details: 24 h, n = 9
Procedure, shortened: as §1

DC2.4 = test: Cytocompatibility, MTT assay; type: cell-based, murine; details: 24 h, n = 9
Procedure, shortened: as §1

[6] = test system: multidrug-resistant Escherichia coli (MRE); test: MIC against MRE; type: cell-based; details: n = 3 biologically replicates
[7] = Pharmacokinetic study of SPRAY-BLKR-NPs in ALI mice; type: in vivo, mouse
healthy mice = test: Immunomodulation and toxicity in healthy mice; type: in vivo, mouse
BMDMs = test: Endocytosis mode of FITC-BLKR with endocytosis inhibitors; type: cell-based, mouse; details: FITC-BLKR 16 μM, 15 min; EIPA 50 μM, CPZ 40 μM, Filipin III 5 μg ml^−1; n = 3

For `CC(C)C[C@H](N)C(=O)N[C@@H](CCCCN)C(=O)N[C@@H](CCCNC(=N)N)C(=O)N[C@H](C(=O)N[C@@H](Cc1c[nH]c2ccccc12)C(=O)N[C@@H](CCCCN)C(=O)N[C@@H](CCCNC(=N)N)C(=O)O)C(C)C` [LKR] (H-LKRVWKR-OH), the “accumulation in injured lung tissue” value [1] was “extremely little accumulation”.

With lipopolysaccharide [LPS] the “CD86+ macrophage in the total population” value [2] was “more than 80%”.

In the case of `CC[C@H](C)[C@H](NC(=O)[C@H](CCCCN)NC(=O)[C@H](Cc1ccccc1)NC(=O)[C@H](Cc1ccccc1)NC(=O)Cc1ccc(-c2ccccc2)cc1)C(=O)N[C@H](C(=O)N[C@@H](CCCCN)C(=O)N[C@H](C(=O)N[C@@H](C)C(=O)N[C@@H](CCCCN)C(=O)O)C(C)C)[C@@H](C)CC` [BKII] ({Phenylacetyl(4-Ph)}-FFKIIKVAK-OH), the hemolytic activity (red blood cells (RBCs)) is reported as “no detectable hemolytic activity” and the “cytotoxicity toward BEAS-2B” value [3] is reported as “no notable cytotoxicity”.

In the case of `CC(C)(O/N=C(\C(=O)N[C@@H]1C(=O)N2C(C(=O)[O-])=C(C[n+]3ccccc3)CS[C@H]12)c1csc(N)n1)C(=O)O` [Ceftazidime], the 2-day survival rate (MRE-induced ALI) is reported as 58.3%.

In the case of `CC(C)C[C@H](NC(=O)[C@H](Cc1ccccc1)NC(=O)[C@H](Cc1ccccc1)NC(=O)Cc1ccc(-c2ccccc2)cc1)C(=O)N[C@@H](CCCCN)C(=O)N[C@@H](CCCNC(=N)N)C(=O)N[C@H](C(=O)N[C@@H](Cc1c[nH]c2ccccc12)C(=O)N[C@@H](CCCCN)C(=O)N[C@@H](CCCNC(=N)N)C(=O)O)C(C)C` [BLKR] ({Phenylacetyl(4-Ph)}-FFLKRVWKR-OH), the hemolytic activity (red blood cells (RBCs)) is reported as “no detectable hemolytic activity”, the “cytotoxicity toward BEAS-2B” value [3] is reported as “no notable cytotoxicity” and the “cytotoxicity, HEK 293T” value [4] is reported as “no significant cytotoxicity”. For the same molecule, the “cytotoxicity, HS-5” value [5] was “no significant cytotoxicity”, the “cytotoxicity, RAW264.7” value (RAW264.7) was “no significant cytotoxicity” and the “cytotoxicity, DC2.4” value (DC2.4) was “no significant cytotoxicity”. For the same molecule, the “MIC against MRE” value [6] was 16 µM (≈ 23.6 µg/mL), the “BLKR left in entire respiratory tract” value ([7]; ALI mice, single dose 18.42 μg per mouse, 12 hours after administration) was about 10% and the “pulmonary area under the curve relative to kidney” value ([7]; within 24 hours) was over 154.13 times. For the same molecule, the “pulmonary area under the curve relative to liver” value ([7]; within 24 hours) was “more than 47.90 times”, the “monocyte infiltration in the alveolar site, histology” value (healthy mice; 128 or 256 μM, 50 μl twice) was “no monocyte infiltration was observed” and the “inflammatory cell infiltration in lung, histology” value (healthy mice; 512 or 1204 μM) was “inflammatory cell infiltration occurred in lung”. The “monocyte percentage in peripheral blood” value (healthy mice; all the tested concentrations, n = 3) was “no elevation of monocyte percentage”.

With `CN(C)CCCN1c2ccccc2Sc2ccc(Cl)cc21` [CPZ, chlorpromazine] the “loss of BLKR uptake quantified by FITC intensity” value (“loss of BLKR uptake quantified” below) (BMDMs) was 24.47%.

Work on `CC[C@H](C)[C@H](NC(=O)[C@H](CC(C)C)NC(=O)[C@H](CCCNC(=N)N)NC(=O)[C@H](Cc1ccccc1)NC(=O)[C@H](Cc1ccccc1)NC(=O)Cc1ccc(-c2ccccc2)cc1)C(=O)N[C@@H](CCCNC(=N)N)C(=O)N[C@@H](Cc1ccc(O)cc1)C(=O)N[C@@H](CCSC)C(=O)N[C@@H](C)C(=O)N[C@@H](CCCCN)C(=O)O` [BRLI] ({Phenylacetyl(4-Ph)}-FFRLIRYMAK-OH) yielded a hemolysis rate (red blood cells (RBCs); 128 μM) of 7.49%.

In the case of `CCN(c1nc(N)c(C(=O)NC(=N)N)nc1Cl)C(C)C` [EIPA, ethyl-isopropyl-amiloride], the “loss of BLKR uptake quantified” value (BMDMs) is reported as 22.14%.

For `CCCCC[C@@H](O)[C@H]1C(=O)O[C@H](C)[C@@H](O)/C=C/C=C/C=C/C=C/C=C(\C)[C@@H](O)C[C@H](O)C[C@H](O)C[C@H](O)C[C@H](O)C[C@H](O)C[C@@H]1O` [Filipin III], the “loss of BLKR uptake quantified” value (BMDMs) was 43.01%.
